This note sets out measurements from ChEMBL document CHEMBL5649170, “Sustained microglial depletion with CSF1R inhibitor impairs parenchymal plaque development in an Alzheimer's disease model” (Nat Commun, 2019).

The IC50 is the concentration needed to halve the response being measured. A low value points to greater potency. By AUC(0-inf) is commonly meant total exposure, with the tail of the curve extrapolated.

The test system of data set [1] is Mus musculus. In words: Antialzheimer activity in 5XFAD mouse assessed as amyloidbeta40 level in detergent insoluble thalamus fraction measured per microgram protein at 1200 ppm administered as rodent chow starting from 1.5 months and measured after 7 months by ELISA (reference value: 57.876 to 502395 pg). It is filed as functional. Particulars: route po, time 5.5 months, 4015 h. A digest of the protocol: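 PLX5622 at 1200 ppm in chow given to 5xFAD mice from 1.5 months to 4 or 7 months of age; cortex and thalamus homogenized in TPER (detergent-soluble), pellets re-homogenized in 70% formic acid and spun 100,000 g, 1 h, 4 °C (insoluble); protein by Bradford/Lowry; Aβ species measured by Meso Scale electrochemiluminescence immunoassay, normalized to protein; n = 7–8 per group at 7 months.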
A general note: ELISA stands for enzyme-linked immunosorbent assay.

The target in data set [2] is Protein kinase C alpha type (Homo sapiens, UniProt P17252). In words: Inhibition of PRKCA (unknown origin).
The nature of data set [3]: Effect on Itgax gene expression in 5XFAD mouse cortex at 1200 ppm administered as rodent chow starting from 1.5 months and measured after 7 months by RNA-Seq analysis (reference value: 1.746 to 3.999 RPKM). The format is functional. The note with it: route po, time 5.5 months, 4015 h.
Data set [4] concerns the target T1, Macrophage colony-stimulating factor 1 receptor (Mus musculus) (UniProt P09581).
T1 sequence (whole entry): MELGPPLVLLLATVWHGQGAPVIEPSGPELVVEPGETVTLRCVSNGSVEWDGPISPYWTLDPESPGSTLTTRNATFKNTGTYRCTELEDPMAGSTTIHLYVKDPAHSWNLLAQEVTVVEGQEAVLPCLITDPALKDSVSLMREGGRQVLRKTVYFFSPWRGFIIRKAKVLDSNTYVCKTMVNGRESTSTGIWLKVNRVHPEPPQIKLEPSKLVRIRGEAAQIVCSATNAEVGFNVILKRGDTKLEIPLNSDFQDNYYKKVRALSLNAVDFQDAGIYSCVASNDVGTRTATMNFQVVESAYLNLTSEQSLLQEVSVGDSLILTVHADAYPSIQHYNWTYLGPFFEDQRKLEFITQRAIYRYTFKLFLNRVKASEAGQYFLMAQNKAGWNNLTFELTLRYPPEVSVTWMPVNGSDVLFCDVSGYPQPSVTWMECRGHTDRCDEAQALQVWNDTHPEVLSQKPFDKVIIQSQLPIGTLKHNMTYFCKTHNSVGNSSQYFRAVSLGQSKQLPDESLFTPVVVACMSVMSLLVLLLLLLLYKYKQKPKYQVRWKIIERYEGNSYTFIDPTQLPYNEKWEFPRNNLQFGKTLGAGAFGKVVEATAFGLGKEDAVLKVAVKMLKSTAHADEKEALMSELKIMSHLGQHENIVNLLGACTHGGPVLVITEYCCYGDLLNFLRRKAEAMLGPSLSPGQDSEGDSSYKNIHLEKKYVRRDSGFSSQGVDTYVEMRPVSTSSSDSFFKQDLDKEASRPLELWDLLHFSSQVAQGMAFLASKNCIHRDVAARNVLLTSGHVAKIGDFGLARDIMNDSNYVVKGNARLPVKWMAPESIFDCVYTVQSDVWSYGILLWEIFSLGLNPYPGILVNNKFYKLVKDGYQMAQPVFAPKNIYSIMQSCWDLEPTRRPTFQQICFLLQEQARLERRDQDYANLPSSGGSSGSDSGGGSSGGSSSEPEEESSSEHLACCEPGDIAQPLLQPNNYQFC
In words: In vivo inhibition of CSF1R in wildtype mouse assessed as iron reactivity by measuring hemosiderin intensity of prussian blue staining in […] cortex at 1200 ppm administered as rodent chow starting from 1.5 months and measured after 4 months by confocal microscopic analysis (reference value: 0.362 to 5.194 a.u.). The format is functional. Particulars: route po, time 2.5 months. A digest of the protocol:
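Wild-type or 5xFAD mice fed PLX5622 (1200 ppm) in AIN-76A chow from 1.5 months of age, examined in 4- and 7-month-old cohorts. Brain sections stained with a Prussian blue kit per kit instructions to detect iron deposits (microbleeds).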

Data set [5] concerns Mus musculus. In words: Prevention of Hgf gene downregulation in 5XFAD mouse hippocampus at 1200 ppm administered as rodent chow starting from 1.5 months and measured after 7 months by Nanostring analysis. Particulars: route po, time 5.5 months. It is filed as functional, tissue-based.
The target of data set [6] is Rho-associated protein kinase 2 (Homo sapiens, UniProt O75116). In words: Inhibition of ROCK2 (unknown origin).
Chain of Rho-associated protein kinase 2 (O75116 whole entry): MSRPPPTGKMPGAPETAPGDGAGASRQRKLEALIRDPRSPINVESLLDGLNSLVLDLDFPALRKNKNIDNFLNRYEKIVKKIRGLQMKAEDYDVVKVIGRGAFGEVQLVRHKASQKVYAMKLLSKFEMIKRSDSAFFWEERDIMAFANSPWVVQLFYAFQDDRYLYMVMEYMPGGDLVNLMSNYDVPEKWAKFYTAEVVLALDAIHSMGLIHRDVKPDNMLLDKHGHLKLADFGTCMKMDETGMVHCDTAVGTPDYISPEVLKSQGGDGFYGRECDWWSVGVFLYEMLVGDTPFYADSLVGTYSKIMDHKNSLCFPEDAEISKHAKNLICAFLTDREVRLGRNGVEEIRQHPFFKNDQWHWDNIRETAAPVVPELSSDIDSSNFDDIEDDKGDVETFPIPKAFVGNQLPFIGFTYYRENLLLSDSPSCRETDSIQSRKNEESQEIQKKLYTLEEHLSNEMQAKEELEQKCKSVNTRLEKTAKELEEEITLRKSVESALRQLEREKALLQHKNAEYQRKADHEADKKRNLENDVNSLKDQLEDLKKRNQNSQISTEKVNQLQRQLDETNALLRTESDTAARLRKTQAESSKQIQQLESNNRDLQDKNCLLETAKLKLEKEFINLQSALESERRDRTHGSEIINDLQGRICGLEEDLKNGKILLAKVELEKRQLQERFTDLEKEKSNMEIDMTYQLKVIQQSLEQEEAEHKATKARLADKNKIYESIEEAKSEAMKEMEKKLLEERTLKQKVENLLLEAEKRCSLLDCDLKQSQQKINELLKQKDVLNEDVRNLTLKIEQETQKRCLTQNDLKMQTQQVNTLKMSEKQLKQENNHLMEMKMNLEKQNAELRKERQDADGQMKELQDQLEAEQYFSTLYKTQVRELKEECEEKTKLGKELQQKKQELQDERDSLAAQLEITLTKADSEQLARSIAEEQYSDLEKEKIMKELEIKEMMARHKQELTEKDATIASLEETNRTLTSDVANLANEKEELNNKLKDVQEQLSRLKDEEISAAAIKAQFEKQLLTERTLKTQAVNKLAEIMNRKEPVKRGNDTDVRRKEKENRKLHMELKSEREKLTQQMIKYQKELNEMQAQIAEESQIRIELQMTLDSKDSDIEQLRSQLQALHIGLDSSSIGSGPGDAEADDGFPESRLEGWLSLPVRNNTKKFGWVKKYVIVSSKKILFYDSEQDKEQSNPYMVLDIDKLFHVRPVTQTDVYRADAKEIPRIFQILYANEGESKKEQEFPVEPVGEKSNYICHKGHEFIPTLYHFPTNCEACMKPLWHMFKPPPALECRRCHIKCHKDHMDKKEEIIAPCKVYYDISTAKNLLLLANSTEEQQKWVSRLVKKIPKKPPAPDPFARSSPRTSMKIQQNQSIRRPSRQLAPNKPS
Data set [7] is described as follows: Effect on Itgax gene expression in wild type mouse cortex at 1200 ppm administered as rodent chow starting from 1.5 months and measured after 7 months by RNA-Seq analysis (reference value: 0.069 to 0.218 RPKM). It is filed as functional. The note with it: route po, time 5.5 months, 4015 h.
In data set [8] the target is Testis-specific serine/threonine-protein kinase 1 (Homo sapiens, UniProt Q9BXA7). In words: Inhibition of STK22D (unknown origin).
Chain of Testis-specific serine/threonine-protein kinase 1 (Q9BXA7 whole entry): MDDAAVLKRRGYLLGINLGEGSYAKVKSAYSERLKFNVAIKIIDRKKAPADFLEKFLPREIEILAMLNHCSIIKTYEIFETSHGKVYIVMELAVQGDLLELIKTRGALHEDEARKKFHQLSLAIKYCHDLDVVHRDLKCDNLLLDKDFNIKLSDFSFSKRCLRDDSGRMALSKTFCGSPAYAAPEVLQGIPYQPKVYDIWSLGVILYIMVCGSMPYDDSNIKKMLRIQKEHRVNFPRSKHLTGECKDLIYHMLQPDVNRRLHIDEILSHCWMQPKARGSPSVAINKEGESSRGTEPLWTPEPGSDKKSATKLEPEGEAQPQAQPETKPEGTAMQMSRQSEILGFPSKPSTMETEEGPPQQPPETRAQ
A short description of data set [9]: AUC (0 to infinity) in mouse at 45 mg/kg, po administered as single dose via gavage. The note with it: in vivo. The format is ADME, organism-based.
In data set [10] the target is Ribosomal protein S6 kinase alpha-5 (Homo sapiens, UniProt O75582). In words: Inhibition of RPS6KA5 (unknown origin).
Chain of Ribosomal protein S6 kinase alpha-5 (O75582 whole entry): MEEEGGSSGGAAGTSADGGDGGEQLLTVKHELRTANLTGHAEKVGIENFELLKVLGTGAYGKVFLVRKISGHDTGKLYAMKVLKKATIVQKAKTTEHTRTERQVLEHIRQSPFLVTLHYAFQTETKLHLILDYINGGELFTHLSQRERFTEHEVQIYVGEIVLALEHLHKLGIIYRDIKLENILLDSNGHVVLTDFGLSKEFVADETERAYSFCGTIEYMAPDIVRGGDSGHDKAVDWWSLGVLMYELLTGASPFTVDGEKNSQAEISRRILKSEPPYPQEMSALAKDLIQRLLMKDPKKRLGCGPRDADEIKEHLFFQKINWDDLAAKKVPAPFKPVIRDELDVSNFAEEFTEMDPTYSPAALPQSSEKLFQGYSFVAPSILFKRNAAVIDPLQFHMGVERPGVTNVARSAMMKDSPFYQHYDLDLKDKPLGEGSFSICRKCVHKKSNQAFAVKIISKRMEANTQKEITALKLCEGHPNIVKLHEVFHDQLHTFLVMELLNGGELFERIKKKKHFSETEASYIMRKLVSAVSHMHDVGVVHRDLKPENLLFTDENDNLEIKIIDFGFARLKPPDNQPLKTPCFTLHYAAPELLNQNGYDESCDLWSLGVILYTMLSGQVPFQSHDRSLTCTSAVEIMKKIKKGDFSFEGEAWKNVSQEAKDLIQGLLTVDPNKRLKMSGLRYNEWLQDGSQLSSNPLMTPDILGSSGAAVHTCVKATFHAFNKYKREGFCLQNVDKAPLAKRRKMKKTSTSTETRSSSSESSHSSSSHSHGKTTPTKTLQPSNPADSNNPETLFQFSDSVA
Data set [11] concerns Mus musculus. In words: Prevention of C1qc gene upregulation in 5XFAD mouse hippocampus at 1200 ppm administered as rodent chow starting from 1.5 months and measured after 7 months by Nanostring analysis. The note with it: route po, time 5.5 months. It is filed as functional, tissue-based.
A short description of data set [12]: Effect on Spi1 gene expression in 5XFAD mouse cortex at 1200 ppm administered as rodent chow starting from 1.5 months and measured after 7 months by RNA-Seq analysis (reference value: 1.689 to 2.928 RPKM). Particulars: route po, time 5.5 months, 4015 h. The format is functional.
Data set [13] addresses Tyrosine-protein kinase Fyn (Homo sapiens, UniProt P06241). In words: Inhibition of FYN (unknown origin).
In data set [14] the target is T1, Macrophage colony-stimulating factor 1 receptor (Mus musculus). In words: In vivo inhibition of CSF1R in wildtype mouse assessed as number of Iba1 positive cells per FOV in subiculum at 1200 ppm administered as rodent chow starting from 1.5 months and measured after 7 months by immunolabeling based confocal microscopic analysis (reference value: 482 to 1085). The format is functional. Particulars: route po, time 5.5 months.

Data set [15] in a line: Effect on Scn1b gene expression in wildtype mouse hippocampus assessed as percent change in Reads Per kilo base per Million mapped reads at 1200 ppm administered as rodent chow starting from 1.5 months and measured after 7 months by RNA-Seq analysis (reference value: 86.853 to […]). It is filed as functional. Particulars: route po, time 5.5 months, 4015 h.
Data set [16] deals with G protein-coupled receptor kinase 4 (Homo sapiens, UniProt P32298). In words: Inhibition of GRK4 (unknown origin).
Chain of G protein-coupled receptor kinase 4 (P32298 whole entry): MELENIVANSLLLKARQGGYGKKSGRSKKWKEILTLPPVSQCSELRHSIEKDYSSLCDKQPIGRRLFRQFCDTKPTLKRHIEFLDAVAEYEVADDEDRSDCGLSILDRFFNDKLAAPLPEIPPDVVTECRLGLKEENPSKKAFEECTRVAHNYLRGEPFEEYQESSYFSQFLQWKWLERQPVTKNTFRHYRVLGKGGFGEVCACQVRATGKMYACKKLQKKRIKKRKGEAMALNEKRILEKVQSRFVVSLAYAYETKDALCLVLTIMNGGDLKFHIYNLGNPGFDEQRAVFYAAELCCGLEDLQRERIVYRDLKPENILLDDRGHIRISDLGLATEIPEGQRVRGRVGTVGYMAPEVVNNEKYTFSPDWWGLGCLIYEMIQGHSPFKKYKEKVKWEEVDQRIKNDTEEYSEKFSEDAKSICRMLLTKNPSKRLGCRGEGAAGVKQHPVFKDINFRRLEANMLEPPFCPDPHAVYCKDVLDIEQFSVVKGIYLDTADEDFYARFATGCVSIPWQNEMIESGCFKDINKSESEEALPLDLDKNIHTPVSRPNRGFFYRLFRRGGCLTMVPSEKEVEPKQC
Data set [17] concerns Mus musculus. In words: Antialzheimer activity in 5XFAD mouse assessed as number of entries to perimeter zone at 1200 ppm administered as rodent chow for 10 to 24 weeks by Open field test (reference value: 22 to 55). The format is functional. The note with it: route po, time 10-24 weeks.
For data set [18], the system named is Mus musculus. In words: Antialzheimer activity in 5XFAD mouse assessed as number of This-S positive cells per FOV in […] cortex at 1200 ppm administered as rodent chow starting from 1.5 months to 4 months followed by compound removal and measured after 1 months by immunolabelling based confocal microscopic analysis (reference value: 63 to 124). It is filed as functional. The note with it: route po, time 2.5 months, 1825 h. A digest of the protocol:
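For the repopulation paradigm, 5xFAD mice ate 1200 ppm PLX5622 chow from 1.5 to 4 months of age. Inhibitor chow was then withdrawn, and brains were examined one month later. Sections were stained with Thio-S and immunolabeled for IBA1, then analysed by confocal microscopy in cortical regions.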

The structures appear in SMILES notation. Calls of active or inactive are those of the source. The calls are words filed in the database; no cut-off is given here.

Chain of Tyrosine-protein kinase Fyn (P06241 whole entry): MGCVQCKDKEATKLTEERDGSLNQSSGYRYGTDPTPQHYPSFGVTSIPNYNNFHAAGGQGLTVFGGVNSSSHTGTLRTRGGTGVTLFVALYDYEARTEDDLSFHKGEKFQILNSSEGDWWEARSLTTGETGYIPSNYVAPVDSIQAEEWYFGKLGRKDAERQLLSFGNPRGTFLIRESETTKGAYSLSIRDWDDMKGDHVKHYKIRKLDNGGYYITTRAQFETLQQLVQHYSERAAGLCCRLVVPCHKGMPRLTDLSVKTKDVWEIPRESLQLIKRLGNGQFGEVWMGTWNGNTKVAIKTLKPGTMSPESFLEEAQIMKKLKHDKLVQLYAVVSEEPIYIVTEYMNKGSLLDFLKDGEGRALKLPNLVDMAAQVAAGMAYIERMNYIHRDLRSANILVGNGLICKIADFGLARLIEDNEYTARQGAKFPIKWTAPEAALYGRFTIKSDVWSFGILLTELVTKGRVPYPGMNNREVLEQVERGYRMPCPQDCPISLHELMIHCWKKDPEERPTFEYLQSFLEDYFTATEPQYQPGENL

Consider `COc1ncc(F)cc1CNc1ccc(Cc2c[nH]c3ncc(C)cc23)c(F)n1` [PLX-5622], for which the Activity was determined as 100.854 pg in the data set on Mus musculus [1]; 0.086 RPKM in data set [3]; 0 RPKM in data set [7]; 0.13 RPKM in data set [12]; 0 in data set [14]; 83.818% in [15]. Moreover, the Activity in the data set on Mus musculus [17] worked out at 7; in the data set with Mus musculus [18], 60. In addition, the IC50 in data set [2], in [6], in data set [8], in data set [10], in [13] and in data set [16] was over 1000 nM throughout. Further, the Flu intensity in data set [4] came out at 0.1 a.u. Besides, the outcome in the data set with Mus musculus [5] and with Mus musculus [11] was Active. The molecule further displayed a total exposure AUC(0-inf) in data set [9] of 215 µg·h/mL.
